Laboratory results as given in ChEMBL document CHEMBL4004831, “Naphthalene diimide-polyamine hybrids as antiproliferative agents: Focus on the architecture of the polyamine chains” (Eur J Med Chem, 2017).
In brackets after ≈: the same amount, converted by molar mass.

Tests used:
[1] = Stabilization of 5'Dabcyl/3'FAM labeled duplex DNA (unknown origin) assessed as increase in melting temperature at 2.5 uM pretreated for 5 mins at 30 degreeC followed by 5 mins incubation at 95 degreeC by fluorescence assay
Procedure, shortened: (§1)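 FRET melting in LiP buffer (10 mM LiOH, 50 mM KCl, pH 7.0 with H3PO4), ex 488 nm, em 520 nm. Samples were held 5 min at 30 °C, heated at 1 °C/min to 95 °C, held 5 min, then re-annealed. Tm came from first derivatives; ΔTm = shift with ligand at 2.5; at least three runs.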

[2] = organism: Homo sapiens; assay: Stabilization of 5'Dabcyl/3'FAM labeled human telomeric sequence G-quadruplex DNA assessed as increase in melting temperature at 2.5 uM pretreated for 5 mins at 30 degreeC followed by 5 mins incubation at 95 degreeC by fluorescence assay; procedure, shortened: as §1
[3] = molecular target: DNA topoisomerase 2-alpha (Homo sapiens, UniProt P11388); assay: Inhibition of human topoisomerase-2alpha-mediated relaxation of supercoiled pBR322 DNA after 1 hr by ethidium bromide staining based agarose gel electrophoresis
Procedure, shortened: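 Supercoiled pBR322 was incubated with compound (0.5–100) and 1 U human topoisomerase IIα in enzyme buffer for 1 h at 37 °C. Reactions were stopped with Tris/EDTA/NaCl loading buffer (pH 8.0) and run on 1% agarose in TAE with 0.1% SDS (4.9 V/cm, 90 min), then stained with ethidium bromide. IC50 is the concentration reducing relaxation activity by 50%.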

[4] = system: Thermus aquaticus; assay: Inhibition of Thermus aquaticus DNA polymerase-mediated amplification of fragment of pBR322 by PCR
Procedure, shortened: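 PCR amplification of a pBR322 fragment by Taq polymerase with increasing compound (0.25–40) for 25 cycles: 94 °C, 58 °C and 72 °C, 30 s each. Products were run on 2% agarose in 0.5X TBE (4.2 V/cm, 1.5 h) and stained with ethidium bromide. IC50 is the concentration halving activity; MIC is the lowest concentration that suppresses activity.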

Sequence of DNA topoisomerase 2-alpha (P11388 whole entry): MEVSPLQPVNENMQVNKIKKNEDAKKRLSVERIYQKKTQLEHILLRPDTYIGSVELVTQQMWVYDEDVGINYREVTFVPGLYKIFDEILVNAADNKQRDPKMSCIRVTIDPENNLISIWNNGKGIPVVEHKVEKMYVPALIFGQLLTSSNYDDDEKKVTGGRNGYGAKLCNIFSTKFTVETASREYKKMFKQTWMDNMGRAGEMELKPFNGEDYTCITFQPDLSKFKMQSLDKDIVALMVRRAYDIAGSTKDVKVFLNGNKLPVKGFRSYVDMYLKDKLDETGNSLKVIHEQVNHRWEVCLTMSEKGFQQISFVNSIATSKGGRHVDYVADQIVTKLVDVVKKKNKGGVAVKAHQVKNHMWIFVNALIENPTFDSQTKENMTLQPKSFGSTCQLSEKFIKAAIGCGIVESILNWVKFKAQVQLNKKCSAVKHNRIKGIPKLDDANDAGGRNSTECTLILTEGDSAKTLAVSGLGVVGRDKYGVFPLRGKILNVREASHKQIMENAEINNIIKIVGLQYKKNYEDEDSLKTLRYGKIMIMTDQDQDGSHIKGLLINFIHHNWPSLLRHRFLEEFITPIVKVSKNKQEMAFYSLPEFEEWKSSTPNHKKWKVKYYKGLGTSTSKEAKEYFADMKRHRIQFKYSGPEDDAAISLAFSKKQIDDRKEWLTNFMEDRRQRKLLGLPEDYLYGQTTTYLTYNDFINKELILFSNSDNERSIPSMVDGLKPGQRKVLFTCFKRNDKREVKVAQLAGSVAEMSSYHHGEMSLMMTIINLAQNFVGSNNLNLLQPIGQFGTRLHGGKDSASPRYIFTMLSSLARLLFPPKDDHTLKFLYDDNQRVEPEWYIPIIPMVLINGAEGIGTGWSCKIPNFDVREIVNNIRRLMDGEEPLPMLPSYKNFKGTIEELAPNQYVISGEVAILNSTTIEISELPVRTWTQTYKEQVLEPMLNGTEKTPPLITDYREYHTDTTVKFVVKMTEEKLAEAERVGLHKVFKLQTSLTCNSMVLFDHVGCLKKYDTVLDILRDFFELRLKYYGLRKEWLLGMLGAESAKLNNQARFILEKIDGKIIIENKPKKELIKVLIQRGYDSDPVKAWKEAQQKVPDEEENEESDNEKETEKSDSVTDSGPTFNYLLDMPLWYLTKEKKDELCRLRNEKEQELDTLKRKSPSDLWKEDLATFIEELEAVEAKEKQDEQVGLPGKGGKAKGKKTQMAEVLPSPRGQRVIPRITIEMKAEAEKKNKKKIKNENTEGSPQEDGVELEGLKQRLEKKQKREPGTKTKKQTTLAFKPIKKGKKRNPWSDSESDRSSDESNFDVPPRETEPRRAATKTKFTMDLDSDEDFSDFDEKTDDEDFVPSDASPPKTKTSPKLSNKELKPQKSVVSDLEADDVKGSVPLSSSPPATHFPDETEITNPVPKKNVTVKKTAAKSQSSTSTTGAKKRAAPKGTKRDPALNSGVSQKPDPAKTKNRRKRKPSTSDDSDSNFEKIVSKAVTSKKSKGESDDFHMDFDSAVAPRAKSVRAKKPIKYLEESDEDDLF

ΔTm [1] [°C] | ΔTm [2] [°C] | IC50 [3] [µM] | MIC [4] [µM] | Structure (SMILES)
12.6 | 13.1 | – | – | COc1ccc(CNCCCN2C(=O)c3ccc4c5c(ccc(c35)C2=O)C(=O)N(CCCNCCCCNCCCN)C4=O)c(OC)c1OC
12.2 | 16.3 | – | – | COc1ccccc1CNCCCN1C(=O)c2ccc3c4c(ccc(c24)C1=O)C(=O)N(CCCNCCCNCCCN)C3=O
8.4 | 20.5 | 6 | 10 (≈ 6.21 µg/mL) | COc1ccccc1CNCCCN1C(=O)c2ccc3c4c(ccc(c24)C1=O)C(=O)N(CCCNCc1ccccc1OC)C3=O
